Assay results: ChEMBL document CHEMBL2396581, “20(S)-Protopanaxadiol (PPD) analogues chemosensitize multidrug-resistant cancer cells to clinical anticancer drugs” (Bioorg Med Chem, 2013); call rule not given here

How the values were obtained:
Format in all cases: cell-based
[1] = biological target: T1, ATP-dependent translocase ABCB1 (Homo sapiens, UniProt P08183); assay: Inhibition of p-gp in human KB/VCR cells assessed as potentiation of 1 uM docetaxel-induced cytotoxicity at 5 uM after 72 hrs by MTT assay
Method in brief: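 KBvcr cells seeded at 5 × 10^3 per well were cotreated with 5 μM compound and 1 μM docetaxel for 72 h. Survival (%) was read by MTT and compared with wells without docetaxel.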

[2] = biological target: T1, ATP-dependent translocase ABCB1; assay: Inhibition of p-gp in human KB/VCR cells assessed as intracellular accumulation of adriamycin at 5 uM after 3 hrs by fluorescence assay relative to control
Method in brief: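 KBvcr cells plated at 1 × 10^5 per well were given ADM (final 10 μM) with 5 μM compound for 3 h. After ice-cold PBS wash and lysis in 1% SDS, intrinsic ADM fluorescence (ex 485/em 590 nm) was read. Results are expressed as a ratio to the ADM-only control, mean ± SD, n = 3.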

[3] = Cytotoxicity against human KB/VCR cells assessed as cell viability at 5 uM after 72 hrs by MTT assay
Method in brief: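 KB/VCR cells in DMEM with 10% FBS and penicillin/streptomycin, 37 °C, 5% CO2. Cells were allowed to attach for 12 h, then exposed to compound for 72 h. MTT was added for 4 h and formazan read at 490 nm.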

[4] = biological target: T1, ATP-dependent translocase ABCB1; assay: Inhibition of p-gp in human KB/VCR cells assessed as potentiation of vincristine-induced cytotoxicity at 5 uM after 72 hrs by MTT assay
[5] = biological target: T1, ATP-dependent translocase ABCB1; assay: Inhibition of p-gp in human KB/VCR cells assessed as potentiation of adriamycin-induced cytotoxicity at 5 uM after 72 hrs by MTT assay
[6] = biological target: T1, ATP-dependent translocase ABCB1; assay: Inhibition of p-gp in human KB/VCR cells assessed as intracellular accumulation of rhodamine123 at 2 uM after 2 hrs by microplate fluorometric analysis
Method in brief: (§1)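 KBvcr cells plated at 1 × 10^5 per well were pretreated with graded compound concentrations, then given Rhodamine123 10 μM for 2 h at 37 °C. Cells were washed with ice-cold PBS and lysed in 1% SDS. Fluorescence (ex 494/em 517 nm) was read on a microplate fluorometer and compared with untreated cells. Three independent experiments.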

[7] = biological target: T1, ATP-dependent translocase ABCB1; assay: Inhibition of p-gp in human KB/VCR cells assessed as potentiation of 1 uM docetaxel-induced cytotoxicity at 5 uM after 72 hrs by MTT assay relative to verapamil
[8] = biological target: T1, ATP-dependent translocase ABCB1; assay: Inhibition of p-gp in human KB/VCR cells assessed as potentiation of adriamycin-induced cytotoxicity at 5 uM after 72 hrs by MTT assay relative to verapamil
[9] = biological target: T1, ATP-dependent translocase ABCB1; assay: Inhibition of p-gp in human KB/VCR cells assessed as intracellular accumulation of rhodamine123 at 0.5 uM after 2 hrs by microplate fluorometric analysis; method in brief: as §1
[10] = biological target: T1, ATP-dependent translocase ABCB1; assay: Inhibition of p-gp in human KB/VCR cells assessed as intracellular accumulation of rhodamine123 at 3 uM after 2 hrs by microplate fluorometric analysis; method in brief: as §1
[11] = biological target: T1, ATP-dependent translocase ABCB1; assay: Inhibition of p-gp in human KB/VCR cells assessed as potentiation of vincristine-induced cytotoxicity at 5 uM after 72 hrs by MTT assay relative to verapamil
[12] = biological target: T1, ATP-dependent translocase ABCB1; assay: Inhibition of p-gp in human KB/VCR cells assessed as intracellular accumulation of rhodamine123 after 2 hrs by microplate fluorometric analysis
Method in brief: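 KBvcr cells plated at 1 × 10^5 per well and incubated 2 h at 37 °C in CO2 incubator with 10 μM Rhodamine123, with or without test compounds. Cells washed with ice-cold PBS, then lysed in 1% SDS/PBS. Fluorescence read at ex 494/em 517 nm. Accumulation ratio taken relative to untreated cells. Mean SD of three independent experiments.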

[13] = biological target: T1, ATP-dependent translocase ABCB1; assay: Inhibition of p-gp in human KB/VCR cells assessed as potentiation of 100 nM docetaxel-induced cytotoxicity after 72 hrs by MTT assay
Method in brief: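 KBvcr cells cultured 72 h with fixed 100 nM docetaxel and graded modulator concentrations. Viability read by MTT, formazan at 490 nm. EC50 calculated from dose–response. Mean SD of three independent experiments.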

[14] = biological target: T1, ATP-dependent translocase ABCB1; assay: Inhibition of p-gp in human KB/VCR cells assessed as intracellular accumulation of rhodamine123 at 1 uM after 2 hrs by microplate fluorometric analysis; method in brief: as §1

T1 sequence (P08183 whole entry): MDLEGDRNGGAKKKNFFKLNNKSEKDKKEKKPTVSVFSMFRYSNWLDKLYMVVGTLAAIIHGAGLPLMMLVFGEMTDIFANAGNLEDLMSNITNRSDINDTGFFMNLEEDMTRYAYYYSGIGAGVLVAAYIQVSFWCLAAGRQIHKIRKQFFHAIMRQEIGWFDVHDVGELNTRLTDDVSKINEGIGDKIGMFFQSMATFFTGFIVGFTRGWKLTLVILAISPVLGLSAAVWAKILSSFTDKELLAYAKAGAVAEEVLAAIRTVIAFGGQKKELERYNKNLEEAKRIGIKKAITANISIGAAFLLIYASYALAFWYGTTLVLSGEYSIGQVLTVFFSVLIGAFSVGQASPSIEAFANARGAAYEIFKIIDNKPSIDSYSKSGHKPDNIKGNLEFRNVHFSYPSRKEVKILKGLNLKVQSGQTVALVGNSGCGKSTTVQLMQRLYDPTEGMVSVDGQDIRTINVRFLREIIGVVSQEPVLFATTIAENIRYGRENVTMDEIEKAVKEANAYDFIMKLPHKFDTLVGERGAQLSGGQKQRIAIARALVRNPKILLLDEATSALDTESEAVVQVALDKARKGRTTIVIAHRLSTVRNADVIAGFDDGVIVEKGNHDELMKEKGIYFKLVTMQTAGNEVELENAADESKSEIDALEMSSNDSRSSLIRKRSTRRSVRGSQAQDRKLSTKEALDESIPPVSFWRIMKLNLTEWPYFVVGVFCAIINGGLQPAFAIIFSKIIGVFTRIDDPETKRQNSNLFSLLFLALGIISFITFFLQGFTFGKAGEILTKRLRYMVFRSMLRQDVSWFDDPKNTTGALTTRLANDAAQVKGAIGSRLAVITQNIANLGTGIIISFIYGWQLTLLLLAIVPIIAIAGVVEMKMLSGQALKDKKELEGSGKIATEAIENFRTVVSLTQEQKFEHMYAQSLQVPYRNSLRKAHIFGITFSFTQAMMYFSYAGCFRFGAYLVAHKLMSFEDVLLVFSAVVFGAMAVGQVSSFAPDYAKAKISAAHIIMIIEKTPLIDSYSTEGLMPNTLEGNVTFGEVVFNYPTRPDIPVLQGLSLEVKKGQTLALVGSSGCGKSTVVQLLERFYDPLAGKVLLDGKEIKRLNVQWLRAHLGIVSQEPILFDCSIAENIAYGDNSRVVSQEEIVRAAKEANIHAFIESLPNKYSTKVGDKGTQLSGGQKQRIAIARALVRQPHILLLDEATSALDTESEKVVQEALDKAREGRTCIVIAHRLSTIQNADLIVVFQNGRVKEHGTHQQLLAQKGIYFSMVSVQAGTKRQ

CC1(C)[C@@H](O)CC[C@]2(C)[C@H]3C[C@@H](O)[C@@H]4[C@@H]([C@@](C)(O)CCCNCCc5ccc6c(c5)OCO6)CC[C@@]4(C)[C@]3(C)CC[C@@H]12
inhibition (INH) [1]: Active

CC1(C)[C@@H](O)CC[C@]2(C)[C@H]3C[C@@H](O)[C@@H]4[C@@H]([C@@](C)(O)CCCNCCCc5ccccc5)CC[C@@]4(C)[C@]3(C)CC[C@@H]12
inhibition (INH) [1]: Active
fold change (FC) [2]: 1.3
Activity [3]: Toxic

CC1(C)[C@@H](O)CC[C@]2(C)[C@H]3C[C@@H](O)[C@@H]4[C@@H]([C@@](C)(O)CCCNCc5ccccn5)CC[C@@]4(C)[C@]3(C)CC[C@@H]12
inhibition (INH) [1]: Active

CC1(C)[C@@H](O)CC[C@]2(C)[C@H]3C[C@@H](O)[C@@H]4[C@@H]([C@@](C)(O)CCCNCc5cccnc5)CC[C@@]4(C)[C@]3(C)CC[C@@H]12
inhibition (INH) [4]: Active
inhibition (INH) [1]: Active
fold change (FC) [2]: 1.3
inhibition (INH) [5]: Active

CC1(C)[C@@H](O)CC[C@]2(C)[C@H]3C[C@@H](O)[C@@H]4[C@@H]([C@@](C)(O)CCCNCc5ccncc5)CC[C@@]4(C)[C@]3(C)CC[C@@H]12
inhibition (INH) [1]: Active

COc1ccc(NCCC[C@](C)(O)[C@H]2CC[C@]3(C)[C@@H]2[C@H](O)C[C@@H]2[C@@]4(C)CC[C@H](O)C(C)(C)[C@@H]4CC[C@]23C)cc1
inhibition (INH) [1]: Not Active

CC1(C)[C@@H](O)CC[C@]2(C)[C@H]3C[C@@H](O)[C@@H]4[C@@H]([C@@](C)(O)CCCNCc5ccccc5)CC[C@@]4(C)[C@]3(C)CC[C@@H]12
RFU [6]: 57000
fold change (FC) [7]: 1.5
inhibition (INH) [1]: Active
fold change (FC) [2]: 1.3
fold change (FC) [8]: 1.3
RFU [9]: 39800
RFU [10]: 95300
fold change (FC) [11]: 1.3
inhibition (INH) [12]: Dose-dependent effect
inhibition (INH) [13]: Dose-dependent effect

C[C@H](NCCC[C@](C)(O)[C@H]1CC[C@]2(C)[C@@H]1[C@H](O)C[C@@H]1[C@@]3(C)CC[C@H](O)C(C)(C)[C@@H]3CC[C@]12C)c1ccccc1
inhibition (INH) [1]: Active
Activity [3]: Toxic

COc1ccc(CNCCC[C@](C)(O)[C@H]2CC[C@]3(C)[C@@H]2[C@H](O)C[C@@H]2[C@@]4(C)CC[C@H](O)C(C)(C)[C@@H]4CC[C@]23C)cc1
inhibition (INH) [1]: Active

CC1(C)[C@@H](O)CC[C@]2(C)[C@H]3C[C@@H](O)[C@@H]4[C@@H]([C@@](C)(O)CCCNCc5ccc(F)cc5)CC[C@@]4(C)[C@]3(C)CC[C@@H]12
inhibition (INH) [1]: Active
Activity [3]: Toxic

CC1(C)[C@@H](O)CC[C@]2(C)[C@H]3C[C@@H](O)[C@@H]4[C@@H]([C@@](C)(O)CCCNCc5ccc(Cl)cc5)CC[C@@]4(C)[C@]3(C)CC[C@@H]12
inhibition (INH) [1]: Active
Activity [3]: Toxic

COc1ccc(CNCCC[C@](C)(O)[C@H]2CC[C@]3(C)[C@@H]2[C@H](O)C[C@@H]2[C@@]4(C)CC[C@H](O)C(C)(C)[C@@H]4CC[C@]23C)cc1OC
inhibition (INH) [1]: Active

CC1(C)[C@@H](O)CC[C@]2(C)[C@H]3C[C@@H](O)[C@@H]4[C@@H]([C@@](C)(O)CCCNCCc5ccc(Cl)cc5)CC[C@@]4(C)[C@]3(C)CC[C@@H]12
inhibition (INH) [1]: Active
fold change (FC) [2]: 1.3
Activity [3]: Toxic

CC1(C)[C@@H](O)CC[C@]2(C)[C@H]3C[C@@H](O)[C@@H]4[C@@H]([C@@](C)(O)CCCNCCc5ccc([N+](=O)[O-])cc5)CC[C@@]4(C)[C@]3(C)CC[C@@H]12
inhibition (INH) [1]: Active
fold change (FC) [2]: 1.3
Activity [3]: Toxic

COc1ccc(CCNCCC[C@](C)(O)[C@H]2CC[C@]3(C)[C@@H]2[C@H](O)C[C@@H]2[C@@]4(C)CC[C@H](O)C(C)(C)[C@@H]4CC[C@]23C)cc1OC
inhibition (INH) [4]: Active
inhibition (INH) [1]: Active
fold change (FC) [2]: 1.3
inhibition (INH) [5]: Active

CNCCC[C@](C)(O)[C@H]1CC[C@]2(C)[C@@H]1[C@H](O)C[C@@H]1[C@@]3(C)CC[C@H](O)C(C)(C)[C@@H]3CC[C@]12C
inhibition (INH) [1]: Not Active

CCNCCC[C@](C)(O)[C@H]1CC[C@]2(C)[C@@H]1[C@H](O)C[C@@H]1[C@@]3(C)CC[C@H](O)C(C)(C)[C@@H]3CC[C@]12C
inhibition (INH) [1]: Not Active

CCCNCCC[C@](C)(O)[C@H]1CC[C@]2(C)[C@@H]1[C@H](O)C[C@@H]1[C@@]3(C)CC[C@H](O)C(C)(C)[C@@H]3CC[C@]12C
inhibition (INH) [1]: Not Active

CC(C)NCCC[C@](C)(O)[C@H]1CC[C@]2(C)[C@@H]1[C@H](O)C[C@@H]1[C@@]3(C)CC[C@H](O)C(C)(C)[C@@H]3CC[C@]12C
inhibition (INH) [1]: Not Active

CC(C)(C)NCCC[C@](C)(O)[C@H]1CC[C@]2(C)[C@@H]1[C@H](O)C[C@@H]1[C@@]3(C)CC[C@H](O)C(C)(C)[C@@H]3CC[C@]12C
inhibition (INH) [1]: Not Active

CC1(C)[C@@H](O)CC[C@]2(C)[C@H]3C[C@@H](O)[C@@H]4[C@@H]([C@@](C)(O)CCCNC5CC5)CC[C@@]4(C)[C@]3(C)CC[C@@H]12
inhibition (INH) [1]: Not Active

CC1(C)[C@@H](O)CC[C@]2(C)[C@H]3C[C@@H](O)[C@@H]4[C@@H]([C@@](C)(O)CCCNCCCn5ccnc5)CC[C@@]4(C)[C@]3(C)CC[C@@H]12
inhibition (INH) [1]: Not Active

CC1(C)[C@@H](O)CC[C@]2(C)[C@H]3C[C@@H](O)[C@@H]4[C@@H]([C@@](C)(O)CCCNCCN5CCNCC5)CC[C@@]4(C)[C@]3(C)CC[C@@H]12
inhibition (INH) [1]: Not Active

CC1(C)[C@@H](O)CC[C@]2(C)[C@H]3C[C@@H](O)[C@@H]4[C@@H]([C@@](C)(O)CCCNCCCO)CC[C@@]4(C)[C@]3(C)CC[C@@H]12
inhibition (INH) [1]: Not Active

CC(C)=CCC[C@](C)(O)[C@H]1CC[C@]2(C)[C@@H]1[C@H](O)C[C@@H]1[C@@]3(C)CC[C@H](O)C(C)(C)[C@@H]3CC[C@]12C
inhibition (INH) [1]: Not Active
Activity [3]: Non-toxic

COc1ccc(CCN(C)CCC[C@@](C#N)(c2ccc(OC)c(OC)c2)C(C)C)cc1OC
RFU [6]: 53000
RFU [14]: 46100
RFU [9]: 35900
RFU [10]: 98700
